A selection: hits, their analogues and other compounds. The true share with any hit is near 2%.
XiGFP reactiv – X-chromosome reactivation activator. XiGFP mouse fibroblasts, % GFP-positive cells imaging, 3 d; cells co-treated with 5-aza-dC sensitizer; scaled so ellipticine positive control = 100%. activation, % at 7.58 µM. 0.055% of 360,000 active;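 active means mean normalized replicate activation at least 10% and every replicate at or above 10%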
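Material: XiGFP fibroblasts, SV40-immortalized. Buffer or medium: DMEM plus 5-aza-dC sensitizer. Compound: single concentration per compound, delivered by pin transfer. Times: 3 days compound exposure. Controls: ellipticine 6 µM.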
NSD2 inh – blocks human histone methyltransferase NSD2 | NSD2 peptide methylation, AlphaScreen, 120 min | inhibition, % at 12.5 µM | 0.54% of 310,000 active; in the data active means inhibition above about 50%
ARNT TACC3 PPI – disrupts binding between human ARNT and TACC3; Q9Y6A5; AlphaScreen His-ARNT PAS-B/GST-TACC3 binding, luminescence; TACC3 fragment carries E629A point mutation; inhibition, % at 9.99 µM; 0.66% of 390,000 active; AID 623870;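 active means mean inhibition of replicates at least 50% and at least half of replicates each reaching 50%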
SR-BI DiI-HDL act – SR-BI HDL lipid transfer activation; CHO ldlA[mSR-BI] cells, DiI-HDL uptake fluorescence, 3 h; 100 = double the neutral-control signal; activation, % at 12.5 µM; 0.096% of 320,000 active;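 active means mean replicate activation of at least 60% and every replicate at or above 60%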
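System: CHO ldlA[mSR-BI] cells / Medium: HEPES-buffered (25 mM, pH 7.4) F12 plus 0.5% BSA / Probe or stimulus: labelled HDL, 10 µg/mL / Doses: single compound concentration, delivered by pin transfer / Schedule: 3 h, 37 °C / Measured by: DiI fluorescence, bottom read / Measure: cell-associated DiI fluorescence as measure of HDL uptake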
HGIII-sPLA2 inh – Inhibits HGIII-sPLA2 liposome hydrolysis, primary screen; QFRET BODIPY PC-A2 liposome hydrolysis, fluorescence; inhibition, % at 12.2 µM; 0.56% of 370,000 active; AID 743126;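 active means inhibition above mean plus 3 SD of compounds lying within the high and low control bounds, cut at about 19% in these data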
SR-BI DiI inh – mouse SR-BI HDL lipid transfer inhibition; Q61009; ldlA[mSR-BI] CHO cells, DiI-HDL uptake fluorescence, 3 h; inhibition, % at 12.5 µM; 0.96% of 320,000 active; AID 488896;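 active means mean replicate inhibition of at least 70% and a set share of replicates each scoring 70 or more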
Hits are given with their value; i = inactive; nt = no result given; + = active, no number.

SMILES	XiGFP reactiv	NSD2 inh	ARNT TACC3 PPI	SR-BI DiI-HDL act	HGIII-sPLA2 inh	SR-BI DiI inh
CCCn1c(C)c(C(=O)c2cccc3ccccc23)c2ccccc21	i	nt	i	i	i	82
COC(=O)C1=C(c2ccc(F)cc2OCc2ccccc2)C[C@@H]2CC[C@H]1N2C(=O)NCCc1ccc(F)cc1	i	nt	i	i	i	i
C#CCN1CCN(c2cccc(C(F)(F)F)c2)CC1	i	i	i	i	i	i
O=C1NCN(c2ccccc2)C12CCN(C(c1cc3ccccc3o1)c1nnnn1C1CCCCC1)CC2 (stereo unspecified)	i	nt	nt	nt	i	nt
O=C(N/N=C/c1c(O)n(Cc2ccc(F)cc2)c(=O)[nH]c1=O)c1ccccc1O	i	i	nt	i	i	75.3
Cc1ccc(OC(=O)N(C)C[C@H]2OCc3ccccc3-c3c(n(C)c4ccccc34)C(=O)N([C@H](C)CO)C[C@@H]2C)cc1	i	nt	nt	nt	nt	nt
Cc1c(N=Nc2c(O)[nH]c(=S)[nH]c2=O)c(=O)n(-c2ccccc2)n1C	i	i	61.1	i	i	i
O=C(NC1CCCCC1)Oc1cc2oc(=O)sc2cc1Cl	i	67.1	i	nt	i	nt
COc1cc(/C=C2/C(=O)NC(=O)N(c3ccccc3)C2=O)ccc1O	i	i	+	i	i	i
O=C(N/N=C/c1c(O)n(CCc2ccc(F)cc2)c(=O)[nH]c1=O)c1ccncc1	i	i	65	i	i	i
CCn1c(NN=O)nc2ccccc21	i	i	48.3	i	i	i
COc1ccc(Br)cc1CN1CCN(C(=O)Cc2ccccc2)CC1	nt	i	i	724.7	i	i
CC(C)COC(=O)c1ccccc1C(=O)OCC(C)C	nt	nt	i	i	i	i
Cc1c(N=Cc2c(O)n(CCc3ccccc3)c(=O)[nH]c2=O)c(=O)n(-c2ccccc2)n1C	nt	i	i	i	i	i
O=C(NN=Cc1ccc(N(CCCl)CCCl)cc1Cl)c1cccnc1	i	i	i	i	i	80
O=C(N/N=C/c1c(O)n(CCc2ccccc2)c(=O)[nH]c1=O)c1ccncc1	i	i	74	i	i	i
CN(C)c1ccc(CN2CC=C(c3ccc(F)cc3)CC2)cc1	nt	51.2	i	i	i	i
Cc1cc(Cl)ccc1C(=O)C1CCCN(Cc2ccon2)C1 (stereo unspecified)	i	i	i	i	i	i
C#C[C@]1(O)CCC2C3C(CC[C@@]21C)[C@@]1(C)CC[C@@H](O)CC1=C[C@H]3O (stereo partly specified)	i	i	i	i	i	i
CCN(CC)C(=O)c1ccc(NC(=O)c2ccc3c(c2)NC(=O)CS3)cc1	i	i	i	i	i	71.9
O=C(N/N=C/c1c(O)n(CCc2ccccc2)c(=O)[nH]c1=O)c1ccccc1O	i	i	i	nt	i	nt
CCCCCn1c(=O)c(C(=O)NCCc2ccccc2)c(O)c2ccccc21	i	i	i	i	i	74.9
O=NN(CCF)C(=O)NC1CCC(=O)NC1=O (stereo unspecified)	i	i	nt	nt	i	nt
CCCCCCC(=O)N/N=C/c1c(O)n(CCc2ccccc2)c(=O)[nH]c1=O	i	nt	i	i	i	i
COc1ccc(CN2CCN(C(=O)Cc3ccccc3)CC2)c(OC)c1	i	i	i	i	i	i
SMILES	XiGFP reactiv	NSD2 inh	ARNT TACC3 PPI	SR-BI DiI-HDL act	HGIII-sPLA2 inh	SR-BI DiI inh
N=C1c2ccccc2CN1c1ncccn1	i	i	i	i	i	i
O=C(c1cccc2ccccc12)C1CCCN(Cc2ccon2)C1 (stereo unspecified)	27	i	i	i	i	i
CCOC(=O)C1(CCc2ccccc2)CCN(CC(O)CO)CC1 (stereo unspecified)	i	i	i	i	i	i
O=C(N/N=C/c1c(O)n(Cc2ccccc2)c(=O)[nH]c1=O)c1ccccc1O	i	i	62.6	i	i	117.4
COc1cc2c(cc1OC)-c1c(OC)c(OC)cc3c1C(C2)N(C)CC3 (stereo unspecified)	nt	nt	i	i	i	76.5
CC1CN(c2ccc([N+](=O)[O-])cc2Cl)CCN1 (stereo unspecified)	i	i	48.9	i	i	i
Cn1c(O)c(C(c2ccccn2)c2c(O)n(C)c(=S)n(C)c2=O)c(=O)n(C)c1=S	nt	i	i	i	i	i
COc1ccc(Cn2c(O)c(/C=N/NC(=O)c3ccccc3O)c(=O)[nH]c2=O)cc1	i	i	i	i	i	97.2

From PubChem BioAssay
